Rows were chosen to be rich in hits. Some 2.1% of all compounds tested hit in one or more screens of this group.
PGC1a acetyl inh = modulators of PGC1a acetylation. U2OS PGC1a acetylation, AlphaScreen anti-acetyl-lysine; with virally co-expressed GCN5 acetyltransferase. inhibition, % at 15.6 µM. actives 0.17% (n = 350,000). AID 651687;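 active = every replicate shows inhibition of at least 40%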;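 also: 0% = neutral control wells and 100% = positive control wells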
EWS-Fli block = blocks EWS/Fli oncoprotein-driven transcription; A673 NR0B1-luciferase reporter, viability-normalised; inhibition, % at 12.6 µM; actives 0.67% (n = 350,000);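 active = mean inhibition of at least 50% after viability correction, with every replicate also passing that limit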;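 also: firefly luciferase signal divided by Alamar Blue viability fluorescence both relative to DMSO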
Xi reactivation = reactivates the inactive X chromosome in mouse fibroblasts; actives 0.055% (n = 360,000); AID 743238; activation, % at 7.58 µM; XiGFP mouse fibroblasts, % GFP-positive cells imaging, 3 d; cells co-treated with 5-aza-dC sensitizer; scaled so ellipticine positive control = 100%;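 active = mean normalized replicate activation at least 10% and every replicate at or above 10%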;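 also: 0% = median of on-plate neutral control wells and 100% = ellipticine 6 µM median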
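Assay system – SV40-immortalized XiGFP fibroblast cells, line 68-5-11 · Buffer or medium – DMEM supplemented with 5-aza-dC as sensitizing agent · Dosing – one concentration, pinned · Benchmarks – positive control ellipticine, 6 µM final · Times – 3 days compound exposure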
AF4-AF9 inh = MLL-AF4/AF9 protein interaction inhibition; P42568; AlphaScreen, biotin-AF4 peptide binding to FLAG-AF9; inhibition, % at 10 µM; actives 0.47% (n = 350,000); AID 651704;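 active = every replicate reaching a set inhibition limit, whatever the replicate mean, cut at about 25% in these data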;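 also: 0% = plate neutral control median and 100% = total signal loss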
Target sequence (P42568 whole entry, looked up): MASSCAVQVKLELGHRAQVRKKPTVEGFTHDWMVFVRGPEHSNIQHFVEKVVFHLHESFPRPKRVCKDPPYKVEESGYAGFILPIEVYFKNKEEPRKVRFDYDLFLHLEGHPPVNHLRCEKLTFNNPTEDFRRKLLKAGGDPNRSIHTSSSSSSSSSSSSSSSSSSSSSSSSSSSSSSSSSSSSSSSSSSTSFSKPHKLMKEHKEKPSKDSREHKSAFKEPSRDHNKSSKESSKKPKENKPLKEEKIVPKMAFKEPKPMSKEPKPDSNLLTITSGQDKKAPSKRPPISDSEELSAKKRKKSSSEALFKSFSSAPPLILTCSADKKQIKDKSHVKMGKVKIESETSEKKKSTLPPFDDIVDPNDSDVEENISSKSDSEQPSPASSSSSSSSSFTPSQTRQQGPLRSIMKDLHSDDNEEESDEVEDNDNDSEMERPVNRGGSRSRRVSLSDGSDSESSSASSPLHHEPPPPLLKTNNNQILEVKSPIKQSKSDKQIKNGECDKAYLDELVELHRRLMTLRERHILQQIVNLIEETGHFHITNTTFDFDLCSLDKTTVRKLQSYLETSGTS
GSIS activator = GLuc luminescence reporter in INS-1E cells, primary screen for activators of glucose-dependent secretion of insulin; INS-1E GLuc reporter insulin secretion, 2-3 h; activation, % at 16.6 µM; actives 0.61% (n = 370,000); AID 743287;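 active = lowest replicate activation of at least 40%, so every replicate reaches that level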;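 also: 0% = median of neutral control wells and 100% = median of IBMX positive control wells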
PAX8 reporter = PAX8 transcriptional activity inhibition; AID 652154; actives 1.2% (n = 360,000); inhibition, % at 12.6 µM; RMG-I TPO-luciferase reporter, SteadyGlo, 24 h;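 active = mean replicate inhibition at least 60% with every replicate also reaching 60%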;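 also: luciferase light reporting Pax8 driven TPO promoter activity; plate controls were median of neutral control wells for no effect and mitoxantrone controls for full effect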
Active calls of the source: *; ? = inconclusive; . = no result shown.

SMILES	PGC1a acetyl inh	EWS-Fli block	Xi reactivation	AF4-AF9 inh	GSIS activator	PAX8 reporter
CCCCCc1cc(=O)oc2c(C(CCN3CCCC(C)C3)c3ccc(OC)cc3)c(OC)cc(OC)c12 (centres undefined)	1.4	43.0	0.0	8.4	339.0*	32.1
Cc1ccc(OCC(=O)NC(C)c2ccccc2)cc1 (centres undefined)	.	0.7	0.0	-1.2	46.9*	5.0
CCCCNc1cc(Cl)nc(N)n1	4.8	-14.3	0.2	-3.3	58.1*	-9.8
COc1cccc(-c2nc(-c3ccccn3)no2)c1	.	.	.	.	10.0	70.1*
CCOC(=O)c1c(C)n(OCc2ccccc2)c2ccc3nonc3c12	-13.5	11.7	.	33.2*	2.2	.
CCSC1=N/C(=C\c2ccc3c(c2)OCO3)C(=O)S1	3.2	.	.	.	-9.0	.
COc1ccc(N2CCN(Cc3cc4c(cc3Br)OCCO4)CC2)cc1	.	9.4	0.7	26.9*	-8.1	27.5
CC(C)C#Cc1cnc2c(c1)C(=O)N([C@H](C)CO)C[C@@H](C)[C@H](CN(C)C(=O)c1cccc(F)c1)O2	-18.0	-4.0	0.0	-0.5	-7.5	.
CCN(C(=O)c1ccco1)c1nc(-c2ccc(OC)cc2)cs1	-12.1	-7.2	0.0	-0.6	11.1	-134.4
C[C@@H]1CN([C@@H](C)CO)C(=O)c2ccccc2-c2ccccc2CO[C@@H]1CN(C)C(=O)Cc1ccccc1	.	.	0.7	.	-1.2	.
CN(C)CC(=O)N1[C@@H]2c3ccc(C4=CCCC4)c(=O)n3C[C@H]1[C@H](CO)[C@H]2C(=O)NCC1CC1	.	3.2	0.0	-0.8	16.9	.
C[C@H]1CN([C@@H](C)CO)S(=O)(=O)c2ccc(-c3ccc(C#N)cc3)cc2O[C@@H]1CN(C)Cc1ccccn1	-0.2	66.6*	-0.2	-3.1	-7.2	?
CCOC(=O)COc1ccc2c3c(c(=O)oc2c1C)CCC3	-14.0	.	.	.	.	.
O=C(NCCN1CCOCC1)C1CCN(c2nc3ccccc3o2)CC1	5.7	1.4	.	40.3*	8.1	.
Cc1ccc(-c2ccc3c(c2)O[C@@H](CN(C)Cc2ccccn2)[C@H](C)CN([C@@H](C)CO)S3(=O)=O)cc1	8.8	31.3	-0.9	5.6	-24.0	.
C[C@@H]1CCCCO[C@H](CN(C)C(=O)C2CCCCC2)[C@@H](C)CN([C@@H](C)CO)C(=O)c2cc(NC(=O)c3ccccc3)ccc2O1	10.6	7.2	-0.2	1.5	-23.5	-30.4
CNCCCN1c2ccccc2CCc2ccccc21	.	13.0	-0.2	5.3	.	11.6
CC(=O)N[C@H]1CC[C@@H](CC(=O)NCC2CCCCC2)O[C@@H]1CO	1.1	3.9	0.0	-1.2	-7.3	4.5
COc1ccc(C#Cc2ccc3c(c2)O[C@@H](CN(C)C(C)=O)[C@@H](C)CN([C@@H](C)CO)S3(=O)=O)cc1	-12.5	13.0	-1.1	-1.1	-3.5	.
Cn1cnc(S(=O)(=O)N2CC[C@@H]3[C@H]2c2cc(-c4cccc(F)c4)ccc2N[C@@H]3CO)c1	-13.9	-9.1	0.0	5.0	-2.5	-16.0
CC(C)N(CC(=O)Nc1ccc(Cl)cc1C(F)(F)F)C(=O)CCl	.	34.1	0.0	0.1	11.5	91.8*
C[C@H](NC(=O)c1[nH]cnc1C(=O)Nc1ccccc1)C(=O)OC(C)(C)C	.	9.1	0.0	47.0*	8.6	21.1
C[C@H](CO)N1C[C@H](C)[C@H](CN(C)Cc2ccc(-c3ccccc3)cc2)Oc2ccc(NC(=O)NC3CCCCC3)cc2CC1=O	-7.5	3.2	-0.5	0.2	-6.2	16.2
Cc1ccc(-c2nc3ncccn3c2N)cc1	.	-17.2	0.1	1.9	21.3	-4.6
CC1(C)CC(O)CC(C)(C)N1CC(O)COCc1ccccc1 (centres undefined)	15.7	4.6	0.4	-1.5	.	-1.7
SMILES	PGC1a acetyl inh	EWS-Fli block	Xi reactivation	AF4-AF9 inh	GSIS activator	PAX8 reporter
C[C@H](CO)N1C[C@H](C)[C@@H](CN(C)C(=O)Cc2cccnc2)Oc2ncc(/C=C/c3ccccc3)cc2C1=O	6.0	-4.0	-1.0	-4.9	-0.3	1.1
COc1ccc2c(c1)OC/C(=C/c1cccs1)C2=O	.	-26.3	0.0	8.0	-1.1	111.7*
C[C@H](CO)N1C[C@H](C)[C@H](CN(C)Cc2ccc(Cl)c(Cl)c2)Oc2ccc(N(C)C)cc2CC1=O	10.0	6.2	-0.8	19.2	-4.2	13.3
O=C(O)c1cccc(COc2ccc(CO)cc2Cl)c1	9.1	89.0*	.	-0.8	8.1	.
CC[n+]1c(/C=C/c2c[nH]c3ccccc23)ccc2cc(C)ccc21	.	30.6	103.0*	26.4*	-78.9	75.8*
Cc1ccccc1-c1cnc2c(c1)C(=O)N([C@H](C)CO)C[C@H](C)[C@@H](CN(C)C(=O)CC1CC1)O2	4.0	-6.2	-0.9	-1.2	-7.8	-38.5
CCC(=O)N(C1=C(NC(C)C)C(=O)c2ccccc2C1=O)C(C)C	.	-7.0	0.0	-5.0	0.7	25.4
COC(=O)c1ccc(CNC(=O)CSc2nc3ccccc3[nH]2)cc1	-5.5	-2.7	-0.1	-0.7	78.7*	-2.4
Cc1ccc(C(=O)Nc2cnc3ccccc3c2)cc1	11.4	.	.	.	.	90.3*
CC(O)CNc1ncnc2nc[nH]c12 (centres undefined)	6.4	.	.	.	.	-4.4
CCCn1c2ccccc2c2nnc(SCC(=O)OC)nc21	15.6	.	.	.	.	.

High-throughput results deposited in PubChem BioAssay by Broad Institute.
